Blank lines part the entries; values can stand above or below the molecule they belong to. Activity calls are given as the source filed them. The rule behind the calls is not given here.
What was measured:
[1] = target: NAD-dependent protein deacylase sirtuin-5, mitochondrial (Homo sapiens) (UniProt Q9NXA8); assay: Activation of N-terminal his-tagged human SIRT5 (34 to 302 residues) expressed in Escherichia coli assessed as fold activation at 10 to 100 uM using CPS1-succ537 as substrate in presence of NAD+; conditions: filed as activator, dose 10-100 µM
How it was run: (§1)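 Coupled enzymatic deacylation assay (nicotinamidase/GDH-coupled, continuous): 1.5 μM recombinant Sirtuin (expressed in E. coli, Ni-NTA purified, tag removed, size-exclusion purified) with 50 μM substrate peptide and 100 μM NAD+, without or with 10 μM or 100 μM 1,4-DHP, 5% final DMSO. Activity expressed relative to no-compound control.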
Target sequence in this assay (Q9NXA8 37-310 limits assumed): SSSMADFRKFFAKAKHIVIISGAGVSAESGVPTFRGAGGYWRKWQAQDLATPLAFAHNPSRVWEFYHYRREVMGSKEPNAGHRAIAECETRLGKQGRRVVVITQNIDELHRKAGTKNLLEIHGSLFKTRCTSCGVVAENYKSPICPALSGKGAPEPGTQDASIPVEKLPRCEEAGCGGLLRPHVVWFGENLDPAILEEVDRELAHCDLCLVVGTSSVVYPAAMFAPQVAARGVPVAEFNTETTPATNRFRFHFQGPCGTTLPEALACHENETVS

[2] = target: T1, NAD-dependent protein deacetylase sirtuin-2 (Homo sapiens) (UniProt Q8IXJ6); assay: Activation of N-terminal SUMO-tagged human SIRT2 (43 to 356 residues) expressed in Escherichia coli assessed as deacetylation of substrate at 100 uM using acetylated alpha tubulin-K2 as substrate in presence of NAD+; conditions: filed as activator; how it was run: as §1
T1 sequence (whole entry): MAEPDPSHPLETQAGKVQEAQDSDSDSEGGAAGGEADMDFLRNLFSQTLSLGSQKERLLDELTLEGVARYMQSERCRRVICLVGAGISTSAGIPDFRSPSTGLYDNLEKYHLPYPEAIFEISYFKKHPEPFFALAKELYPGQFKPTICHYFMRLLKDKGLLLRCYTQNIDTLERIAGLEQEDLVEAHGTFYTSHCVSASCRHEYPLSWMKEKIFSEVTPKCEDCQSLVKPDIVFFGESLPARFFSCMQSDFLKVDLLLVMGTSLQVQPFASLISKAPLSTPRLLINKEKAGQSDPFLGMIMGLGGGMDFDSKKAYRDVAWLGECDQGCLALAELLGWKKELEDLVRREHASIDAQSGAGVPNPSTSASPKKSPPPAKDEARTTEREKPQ

[3] = target: T2, NAD-dependent protein deacetylase sirtuin-1 (Homo sapiens) (UniProt Q96EB6); assay: Activation of N-terminal his-tagged human SIRT1 expressed in Escherichia coli assessed as fold activation at 100 uM using p53-acK381 as substrate in presence of NAD+; conditions: filed as activator; how it was run: as §1
T2 sequence (whole entry): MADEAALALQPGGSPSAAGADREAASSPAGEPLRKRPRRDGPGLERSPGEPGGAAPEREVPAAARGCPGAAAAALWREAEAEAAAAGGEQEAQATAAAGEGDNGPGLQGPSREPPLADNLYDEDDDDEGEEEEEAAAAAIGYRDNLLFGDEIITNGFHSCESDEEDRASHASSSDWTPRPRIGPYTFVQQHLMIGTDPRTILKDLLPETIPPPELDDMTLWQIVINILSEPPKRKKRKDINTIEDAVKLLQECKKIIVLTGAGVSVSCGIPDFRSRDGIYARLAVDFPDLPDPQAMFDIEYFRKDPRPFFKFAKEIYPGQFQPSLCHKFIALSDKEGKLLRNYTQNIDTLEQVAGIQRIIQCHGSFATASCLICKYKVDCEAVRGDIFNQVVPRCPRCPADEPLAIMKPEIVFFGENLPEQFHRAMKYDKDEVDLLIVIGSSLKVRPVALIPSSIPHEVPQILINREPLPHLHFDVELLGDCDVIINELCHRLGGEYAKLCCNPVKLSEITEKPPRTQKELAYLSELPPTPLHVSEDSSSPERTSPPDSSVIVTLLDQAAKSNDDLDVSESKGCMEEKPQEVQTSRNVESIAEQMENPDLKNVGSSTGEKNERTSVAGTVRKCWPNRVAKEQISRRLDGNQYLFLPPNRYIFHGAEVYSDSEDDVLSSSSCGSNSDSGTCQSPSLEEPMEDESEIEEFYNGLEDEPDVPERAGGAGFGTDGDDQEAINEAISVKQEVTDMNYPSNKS

[4] = target: T2, NAD-dependent protein deacetylase sirtuin-1 (Homo sapiens); assay: Activation of N-terminal his-tagged human SIRT1 expressed in Escherichia coli at 10 to 100 uM using p53-acK381 as substrate in presence of NAD+; conditions: filed as activator, dose 10-100 µM
How it was run: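 Compound titration in the nicotinamidase/GDH-coupled deacylation assay. 1.5 μM recombinant Sirt1 (E. coli-expressed, Ni-NTA purified, tag removed, size-exclusion purified) was used with 50 μM p53-acK381 peptide and 100 μM NAD+. 1,4-DHP was added at the indicated concentrations in 5% final DMSO.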

[5] = target: NAD-dependent protein deacylase sirtuin-5, mitochondrial (Homo sapiens) (UniProt Q9NXA8); assay: Activation of N-terminal his-tagged human SIRT5 (34 to 302 residues) expressed in Escherichia coli assessed as fold activation at 100 uM using CPS1-succ537 as substrate in presence of NAD+; conditions: filed as activator; how it was run: as §1
Target sequence in this assay (Q9NXA8 37-310 limits assumed): as the sequence (Q9NXA8 37-310 limits assumed) above

[6] = target: NAD-dependent protein deacylase sirtuin-5, mitochondrial (Homo sapiens) (UniProt Q9NXA8); assay: Activation of N-terminal his-tagged human SIRT5 (34 to 302 residues) expressed in Escherichia coli assessed as fold activation at 10 uM using CPS1-succ537 as substrate in presence of NAD+; conditions: filed as activator; how it was run: as §1
Target sequence in this assay (Q9NXA8 37-310 limits assumed): as the sequence (Q9NXA8 37-310 limits assumed) above

[7] = target: NAD-dependent protein deacylase sirtuin-5, mitochondrial (Homo sapiens) (UniProt Q9NXA8); assay: Activation of human recombinant SIRT5 assessed as decrease in PDHA1-succinylation at 100 uM by Western blot analysis; conditions: filed as activator
Target sequence in this assay (Q9NXA8 whole entry, looked up, the tested form may be a part): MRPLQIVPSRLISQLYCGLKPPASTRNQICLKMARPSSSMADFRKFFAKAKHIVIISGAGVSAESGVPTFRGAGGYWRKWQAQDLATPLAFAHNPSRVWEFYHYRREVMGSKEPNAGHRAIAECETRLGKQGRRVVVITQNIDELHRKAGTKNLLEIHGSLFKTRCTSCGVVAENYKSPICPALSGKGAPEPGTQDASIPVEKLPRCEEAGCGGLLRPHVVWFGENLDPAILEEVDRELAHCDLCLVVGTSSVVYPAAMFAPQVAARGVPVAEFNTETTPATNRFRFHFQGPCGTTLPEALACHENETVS

[8] = target: NAD-dependent protein deacylase sirtuin-5, mitochondrial (Homo sapiens) (UniProt Q9NXA8); assay: Activation of SIRT5 in human S2-013 cells assessed as decrease in GOT1 acetylation at 20 uM incubated for 24 hrs by Western blot analysis; conditions: filed as activator
Target sequence in this assay (Q9NXA8 whole entry, looked up, the tested form may be a part): as above

[9] = target: NAD-dependent protein deacylase sirtuin-5, mitochondrial (Homo sapiens) (UniProt Q9NXA8); assay: Activation of SIRT5 in human CAPAN-1 cells assessed as decrease in GOT1 acetylation at 20 uM incubated for 24 hrs by Western blot analysis; conditions: filed as activator
Target sequence in this assay (Q9NXA8 whole entry, looked up, the tested form may be a part): as above

[10] = target: T2, NAD-dependent protein deacetylase sirtuin-1 (Homo sapiens); assay: Activation of N-terminal his-tagged human SIRT1 expressed in Escherichia coli assessed as fold activation at 10 to 100 uM using p53-acK381 as substrate in presence of NAD+; conditions: filed as activator, dose 10-100 µM; how it was run: as §1
[11] = target: NAD-dependent protein deacylase sirtuin-5, mitochondrial (Homo sapiens) (UniProt Q9NXA8); assay: Activation of N-terminal his-tagged human SIRT5 (34 to 302 residues) expressed in Escherichia coli assessed as desuccinylation of substrate at 100 uM using CPS1-succ537 as substrate in presence of NAD+ by Mass spectrometry analysis; conditions: filed as activator
How it was run: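 MS-based desuccinylation assay: same components as coupled assay (1.5 μM Sirt5, 50 μM CPS1-succK537 peptide, 100 μM NAD+, 5% DMSO) but in 50 mM Na-phosphate pH 7.8 with 0.05 μg/μL PNCA to remove nicotinamide; compound at 100 μM; product and substrate peptides quantified by mass spectrometry.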
Target sequence in this assay (Q9NXA8 37-310 limits assumed): as the sequence (Q9NXA8 37-310 limits assumed) above

[12] = target: NAD-dependent protein deacylase sirtuin-5, mitochondrial (Homo sapiens) (UniProt Q9NXA8); assay: Activation of SIRT5 in human MDA-MB-231 cells assessed as decrease in GLS activity at 50 uM using TMP substrate incubated for 4 to 24 hrs; conditions: filed as activator, time 4-24 hrs
Target sequence in this assay (Q9NXA8 whole entry, looked up, the tested form may be a part): as the sequence (Q9NXA8 whole entry, looked up, the tested form may be a part) above

[13] = target: T1, NAD-dependent protein deacetylase sirtuin-2 (Homo sapiens); assay: Inhibition of N-terminal SUMO-tagged human SIRT2 (43 to 356 residues) expressed in Escherichia coli at 100 uM using acetylated alpha tubulin-K25 as substrate in presence of NAD+ relative to control; how it was run: as §1
[14] = target: T3, NAD-dependent protein deacetylase sirtuin-3, mitochondrial (Homo sapiens) (UniProt Q9NTG7); assay: Inhibition of N-terminal his-tagged human SIRT3 (114 to 380 residues) expressed in Escherichia coli at 100 uM using ACS2-acK642 as substrate in presence of NAD+ relative to control; how it was run: as §1
T3 sequence (whole entry): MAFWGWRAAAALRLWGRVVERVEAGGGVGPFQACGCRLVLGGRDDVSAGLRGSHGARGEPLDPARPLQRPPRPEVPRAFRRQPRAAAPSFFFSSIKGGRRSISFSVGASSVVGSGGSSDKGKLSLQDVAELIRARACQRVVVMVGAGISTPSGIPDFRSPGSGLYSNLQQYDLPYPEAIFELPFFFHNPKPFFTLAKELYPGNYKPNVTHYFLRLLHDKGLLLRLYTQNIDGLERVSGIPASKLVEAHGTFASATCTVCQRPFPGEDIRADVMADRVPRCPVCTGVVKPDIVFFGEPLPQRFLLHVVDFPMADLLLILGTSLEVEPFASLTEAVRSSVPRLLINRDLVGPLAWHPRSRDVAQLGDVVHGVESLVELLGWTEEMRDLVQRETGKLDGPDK

[15] = target: T3, NAD-dependent protein deacetylase sirtuin-3, mitochondrial (Homo sapiens); assay: Activation of N-terminal his-tagged human SIRT3 (114 to 380 residues) expressed in Escherichia coli assessed as fold activation at 100 uM using ACS2-acK642 as substrate in presence of NAD+; conditions: filed as activator
How it was run: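 Coupled continuous enzymatic assay (nicotinamidase/GDH-linked): 1.5 µM purified Sirt3 with 50 µM ACS2-acK642 peptide and 100 µM NAD+, compound at 10 µM, 100 µM or titrated, 5% DMSO final; fold deacetylation versus no-compound control.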

Compound: CCOC(=O)C1=CN(C(=O)c2cc(OC)c(OC)c(OC)c2)C=C(C(=O)OCC)C1c1ccoc1
fold change (FC) [1]: 2
Activity [2]: Active
fold change (FC) [3]: 2.5

Compound: CCOC(=O)C1=CN(C(=O)c2cc(OC)c(OC)c(OC)c2)C=C(C(=O)OCC)C1c1cccc(F)c1
Activity [4]: Active

Compound: CCOC(=O)C1=CN(C(=O)c2cnccn2)C=C(C(=O)OCC)C1c1ccccc1
fold change (FC) [5]: 2
fold change (FC) [6]: 1.2

Compound: CCOC(=O)C1=CN(C(=O)c2cc(OC)c(OC)c(OC)c2)C=C(C(=O)OCC)C1c1cccc(C)c1
Activity [4]: Active

Compound: CCOC(=O)C1=CN(C(=O)c2ccccc2)C=C(C(=O)OCC)C1c1ccc(C)cc1
fold change (FC) [5]: 2

Compound: CCOC(=O)C1=CN(C(=O)c2ccccc2)C=C(C(=O)OCC)C1c1cccc(Cl)c1
fold change (FC) [5]: 2
fold change (FC) [6]: 1.2
Activity [7]: Active
Activity [8]: Active
Activity [9]: Active

Compound: CCOC(=O)C1=CN(C(=O)c2cccc3ccccc23)C=C(C(=O)OCC)C1c1ccccc1
fold change (FC) [5]: 2

Compound: CCOC(=O)C1=CN(Cc2ccccc2)C=C(C(=O)OCC)C1c1ccc(-c2ccccc2)cc1
fold change (FC) [5]: 2

Compound: CCOC(=O)C1=CN(C(=O)c2cnc3ccccc3n2)C=C(C(=O)OCC)C1c1ccccc1
fold change (FC) [10]: 1.5
fold change (FC) [5]: 2
fold change (FC) [6]: 1.2

Compound: CCOC(=O)C1=CN(C(=O)c2cc(OC)c(OC)c(OC)c2)C=C(C(=O)OCC)C1c1ccsc1
fold change (FC) [3]: 2.5

Compound: CCOC(=O)C1=CN(C(=O)c2cc(OC)c(OC)c(OC)c2)C=C(C(=O)OCC)C1c1ccco1
fold change (FC) [1]: 2
Activity [2]: Active
fold change (FC) [3]: 2.5

Compound: CCOC(=O)C1=CN(C(=O)c2ccccc2)C=C(C(=O)OCC)C1c1ccsc1
fold change (FC) [1]: 3
Activity [11]: Active
Activity [7]: Active
Activity [12]: Active
Activity [8]: Active
Activity [9]: Active

Compound: CCOC(=O)C1=CN(Cc2ccccc2)C=C(C(=O)OCC)C1c1ccsc1
fold change (FC) [10]: 1.5

Compound: CCOC(=O)C1=CN(Cc2ccccc2)C=C(C(=O)OCC)C1c1cncs1
inhibition [13]: 75%
inhibition [14]: 60%

Compound: CCOC(=O)C1=CN(C(=O)c2ccccc2)C=C(C(=O)OCC)C1c1ccc(OC)cc1
fold change (FC) [10]: 1.5
fold change (FC) [6]: 1.2

Compound: CCOC(=O)C1=CN(Cc2ccccc2)C=C(C(=O)OCC)C1c1ccc2ccccc2c1
fold change (FC) [5]: 2
fold change (FC) [6]: 1.2

Compound: CCOC(=O)C1=CN(Cc2ccccc2)C=C(C(=O)OCC)C1c1cc2ccccc2s1
fold change (FC) [5]: 2

Compound: CCOC(=O)C1=CN(C(=O)c2ccccc2)C=C(C(=O)OCC)C1c1ccccc1Cl
fold change (FC) [5]: 2

Compound: CCOC(=O)C1=CN(C(=O)c2ccccc2)C=C(C(=O)OCC)C1c1ccco1
fold change (FC) [1]: 2

Compound: CCOC(=O)C1=CN(C(=O)c2ccccc2)C=C(C(=O)OCC)C1c1cccc(OC)c1
fold change (FC) [5]: 2
fold change (FC) [6]: 1.2

Compound: CCOC(=O)C1=CN(Cc2cc(OC)c(OC)c(OC)c2)C=C(C(=O)OCC)C1c1ccccc1
Activity [4]: Active

The remaining lines, values ahead:

Activity [4]: Active
Compound: CCOC(=O)C1=CN(C(=O)c2cc(OC)c(OC)c(OC)c2)C=C(C(=O)OCC)C1c1cccc(Cl)c1

fold change (FC) [5]: 2
Compound: CCOC(=O)C1=CN(Cc2ccccc2)C=C(C(=O)OCC)C1c1cccc2ccccc12

fold change (FC) [1]: 2
fold change (FC) [3]: 2.5
Compound: CCOC(=O)C1=CN(C(=O)c2cc(OC)c(OC)c(OC)c2)C=C(C(=O)OCC)C1c1ccc(CN2CCN(C)CC2)cc1

fold change (FC) [10]: 1.5
Compound: CCOC(=O)C1=CN(Cc2ccccc2)C=C(C(=O)OCC)C1c1ccco1

fold change (FC) [10]: 1.5
Compound: CCOC(=O)C1=CN(C(=O)c2ccc3ccccc3c2)C=C(C(=O)OCC)C1c1ccccc1

fold change (FC) [5]: 2
Compound: CCOC(=O)C1=CN(C(=O)c2ccccc2)C=C(C(=O)OCC)C1c1ccccc1OC

fold change (FC) [15]: 2
fold change (FC) [10]: 1.5
Compound: CCOC(=O)C1=CN(Cc2ccccc2)C=C(C(=O)OCC)C1c1ccccc1

Activity [4]: Active
Compound: CCOC(=O)C1=CN(Cc2cc(OC)c(OC)c(OC)c2)C=C(C(=O)OCC)C1c1cnc2ccccc2c1

fold change (FC) [5]: 2
fold change (FC) [6]: 1.2
Compound: CCOC(=O)C1=CN(C(=O)c2ccccc2)C=C(C(=O)OCC)C1c1ccc(Cl)cc1

fold change (FC) [1]: 3
Activity [4]: Active
Compound: CCOC(=O)C1=CN(C(=O)c2ccccc2)C=C(C(=O)OCC)C1c1ccoc1

From ChEMBL document CHEMBL5108071, “Potent and Specific Activators for Mitochondrial Sirtuins Sirt3 and Sirt5” (J Med Chem, 2022)
